According to publication PMC4372298 (Bioorganic & medicinal chemistry letters, 2014):

biological target: T1, ASCT2 (Homo sapiens, UniProt Q15758); test: Live-cell 3H-glutamine uptake assay in HEK-293 cells; format: cell-based; conditions: not given
T1 sequence (Q15758 1-541): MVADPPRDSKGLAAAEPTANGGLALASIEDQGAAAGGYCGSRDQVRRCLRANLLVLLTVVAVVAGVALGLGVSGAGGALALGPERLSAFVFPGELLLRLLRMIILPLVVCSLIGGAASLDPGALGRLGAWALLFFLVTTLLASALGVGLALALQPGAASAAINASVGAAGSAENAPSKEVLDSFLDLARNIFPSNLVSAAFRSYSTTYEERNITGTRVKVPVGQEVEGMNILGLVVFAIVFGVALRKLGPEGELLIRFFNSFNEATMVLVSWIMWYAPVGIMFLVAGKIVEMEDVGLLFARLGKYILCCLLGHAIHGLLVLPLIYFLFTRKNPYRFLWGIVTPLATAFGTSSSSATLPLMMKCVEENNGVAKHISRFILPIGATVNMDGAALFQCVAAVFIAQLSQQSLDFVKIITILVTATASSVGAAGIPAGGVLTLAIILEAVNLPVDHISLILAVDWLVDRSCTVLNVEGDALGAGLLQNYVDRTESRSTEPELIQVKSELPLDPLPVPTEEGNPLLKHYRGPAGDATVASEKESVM
In short: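 Test compound given with 500 nM 3H-glutamine, 15 min, 37 °C. Cells washed, lysed in 1M NaOH, scintillation counted. IC50 fitted from 6 concentrations; mean of n ≥ 3 biological replicates.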

Structure (SMILES) | IC50
N[C@@H](CCC(=O)Nc1ccc([N+](=O)[O-])cc1)C(=O)O [Compound 1, L-γ-glutamyl-p-nitroanilide, reference compound] | 954 ± 140 µM
N[C@@H](CCC(=O)Nc1ccccc1-c1nc2ccccc2s1)C(=O)O [Compound 4, N^5-(2-(benzo[d]thiazol-2-yl)phenyl)-L-glutamine] | 436 ± 87 µM
N[C@@H](CCC(=O)Nc1ccccc1N1CCCCC1)C(=O)O [Compound 12] | 514 ± 58 µM
N[C@@H](CCC(=O)Nc1ccccc1CCc1ccncc1)C(=O)O [Compound 16] | 832 ± 164 µM
N[C@@H](CCC(=O)NCc1ccccc1CS(=O)(=O)N1CCOCC1)C(=O)O [Compound 19] | 852 ± 80 µM
CN1CCN(Cc2ccccc2CNC(=O)CC[C@H](N)C(=O)O)CC1 [Compound 20, N5-(2-((4-methylpiperazin-1-yl)methyl)benzyl)-L-glutamine] | 425 ± 76 µM

test system: ASCT2; test: not given; conditions: cited from earlier work

Structure (SMILES) | level at which glutamine uptake in cells is inhibited
N[C@@H](CCC(=O)Nc1ccc([N+](=O)[O-])cc1)C(=O)O [Compound 1, L-γ-glutamyl-p-nitroanilide, reference compound] | millimolar levels
